# Source: PubChem (Sanford-Burnham Center for Chemical Genomics)
# Apaf1 activ – activators of human Apaf-1 apoptosome, primary screen, biochemical, DEVD-Rh110 fluorescence, uHTS; Apoptotic protease-activating factor 1 (Homo sapiens), O14727; Apaf-1 apoptosome caspase-3 activation; stronger effect = lower value; 330,000 tested, 0.31% active; activity change, negative = activation, % at 20 µM; AID 489031, 2010;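 active means activity change at or below -40% at 20 µM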
# Target sequence (O14727 whole entry, looked up): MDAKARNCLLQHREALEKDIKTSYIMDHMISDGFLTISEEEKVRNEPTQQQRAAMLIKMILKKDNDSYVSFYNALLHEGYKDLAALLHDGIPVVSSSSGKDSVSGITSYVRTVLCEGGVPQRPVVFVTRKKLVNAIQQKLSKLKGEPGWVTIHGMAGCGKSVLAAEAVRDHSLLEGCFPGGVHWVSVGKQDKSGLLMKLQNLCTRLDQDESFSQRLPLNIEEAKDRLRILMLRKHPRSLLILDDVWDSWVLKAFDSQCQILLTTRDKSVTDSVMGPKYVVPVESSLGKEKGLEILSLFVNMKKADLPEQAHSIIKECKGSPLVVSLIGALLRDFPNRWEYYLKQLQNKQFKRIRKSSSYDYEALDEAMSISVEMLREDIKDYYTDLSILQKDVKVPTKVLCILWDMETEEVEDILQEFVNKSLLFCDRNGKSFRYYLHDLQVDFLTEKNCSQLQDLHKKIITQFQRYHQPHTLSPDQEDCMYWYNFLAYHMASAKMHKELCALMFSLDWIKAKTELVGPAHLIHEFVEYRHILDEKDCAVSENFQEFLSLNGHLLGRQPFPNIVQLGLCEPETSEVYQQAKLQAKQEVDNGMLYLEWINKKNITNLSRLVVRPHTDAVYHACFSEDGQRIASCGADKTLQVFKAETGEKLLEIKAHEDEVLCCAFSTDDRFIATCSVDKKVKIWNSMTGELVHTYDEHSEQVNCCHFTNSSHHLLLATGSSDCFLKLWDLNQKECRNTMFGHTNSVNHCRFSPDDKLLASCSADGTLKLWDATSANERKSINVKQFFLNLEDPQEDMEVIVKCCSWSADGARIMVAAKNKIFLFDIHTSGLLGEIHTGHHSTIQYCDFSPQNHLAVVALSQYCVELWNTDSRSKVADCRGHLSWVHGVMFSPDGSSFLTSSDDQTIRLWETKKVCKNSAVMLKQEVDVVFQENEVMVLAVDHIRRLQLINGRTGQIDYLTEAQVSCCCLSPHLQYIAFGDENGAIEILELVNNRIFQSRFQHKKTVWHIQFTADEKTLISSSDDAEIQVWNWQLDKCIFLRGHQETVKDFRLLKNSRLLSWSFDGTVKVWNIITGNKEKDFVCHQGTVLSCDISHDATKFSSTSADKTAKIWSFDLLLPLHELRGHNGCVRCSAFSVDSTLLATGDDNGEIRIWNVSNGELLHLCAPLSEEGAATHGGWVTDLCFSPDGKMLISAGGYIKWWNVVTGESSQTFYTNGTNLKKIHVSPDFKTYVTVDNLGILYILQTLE
#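 Assay system – biochemical Apaf-1 apoptosome reconstitution · Medium – 20 mM HEPES buffer, pH 7.5, containing CHAPS and BSA · Incubation – 30 min preincubation, 50 min reaction, room temperature · Measured by – Caspase-3-released Rh110 fluorescence, 540 nm emission, 480 nm excitation · Read-out – Caspase-3 cleavage activity downstream of Apaf-1 activation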
# Rh110 act interf – Rh110 fluorescence interference by putative Apaf-1 activators, confirmation, artefact control for Apaf-1 activator project, biochemical, 20 µM | quenched caspase reaction, Ex480/Em540 | fluorescence interference (activity change), % at 20 µM, hits read low | shares compounds with Apaf1 activ | AID 504616, 2011 | 980 tested, under 10 active;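 active means mean activity change at or below -40% when tested at 20 µM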
# Apaf-1 act conf2 – Apaf-1 activators, single-dose retest, confirmation, biochemical, fluorescence, DEVD-Rh110, 20 µM; shares compounds with Apaf1 activ; reconstituted apoptosome caspase-3 activity; stronger effect = lower value; activity change, negative = activation, % at 20 µM; 980 tested, 5% active;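 active means mean activity change at or below -40%, meaning activation of 40% or more, at 20 µM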
# Fluor interf act – fluorescence interference of Apaf-1 activator hits, dose response, artefact control for Apaf-1 activator project. AID 588592, 2011. fluorescence interference counterscreen, Apaf-1 activator assay. shares compounds with Apaf1 activ. EC50, µM. 55 tested, under 10 active; call rule not given here
# Numbers stand for hits; - = inactive; . = no result shown. These entries were drawn from the full list.
SMILES,Apaf1 activ,Rh110 act interf,Apaf-1 act conf2,others
O=C(NCCCn1ccnc1)c1cc(Cl)cc(Cl)c1,-106,-,-,
COc1cc(OC)c2c(-c3ccccc3)cc(=O)oc2c1C(CCN1CCCC(C)C1)c1ccc2c(c1)OCO2 (stereo unspecified),-,.,.,
CC1(C)N([O-])c2cc([N+](=O)[O-])ccc2[N+]1=O,-,.,.,
COc1ccc(C2c3sc(=O)[nH]c3SC3C(=O)N(c4ccccc4)C(=O)C32)cc1 (stereo unspecified),-178,-,-,
CC1=NN(c2ccc(C)cc2)C(=O)/C1=C\c1ccc(Br)s1,-,.,.,
O=C(N/N=C\C=C\c1ccc([N+](=O)[O-])o1)c1cccs1,-,.,.,
CC(=O)N(Cc1ccc(F)cc1)C1=C(NCCc2ccccc2)C(=O)c2ccccc2C1=O,-,.,.,
COc1ccc(CC(=O)N(C)CC(=O)Nc2c(C)cccc2C)cc1S(=O)(=O)N1CCOCC1,-,.,.,
CCCCc1ccc(Nc2nc(CCC)cc(=O)[nH]2)cc1,-,.,.,
CS(=O)(=O)NN1C(=O)c2ccccc2NC1c1ccccc1O (stereo unspecified),-64,-,-,
Cc1nn2c(-c3ccncc3)nnc2c2ccccc12,-,.,.,
O=C(c1ccco1)N1CCN(C(=O)c2cn(-c3ccccc3)nc2-c2ccc(F)cc2)CC1,-,.,.,
CC(=O)c1ccc(OCC(=O)NCC(c2ccco2)N2CCCCC2)cc1 (stereo unspecified),-44,-,-,
COc1ccccc1N1C(=O)N(C(C)=O)C2C1Nc1ccccc1N2C (stereo unspecified),-,.,.,
Cc1noc(NS(=O)(=O)c2ccc(NC(=O)NC(C)(C(F)(F)F)C(F)(F)F)cc2)c1C,-232,-,-,
O=C(c1ccccc1)C(O)c1ccccc1 (stereo unspecified),-41,-,-,
O=C(Nc1cccc([N+](=O)[O-])c1)Nc1ccc2c(c1)OCCO2,-288,-,-,
COc1ccccc1OCCNC(=O)c1cccc(S(=O)(=O)N2CCN(Cc3ccccc3)CC2)c1,-,.,.,
C/C(=N\Nc1ccc([N+](=O)[O-])cc1)c1ccc(C#N)cc1,-44,-,-,
Cc1ccc(NC2=C/C(=N/S(=O)(=O)c3cccs3)c3ccccc3C2=O)cc1,-,.,.,
O=C(CCc1ccccc1)NNc1cc(N2CCCCC2)nc(N2CCCCC2)n1,-,.,.,
CC1(C)CC2CC(C)(CN2C(=O)c2cccs2)C1 (stereo unspecified),-95,-,-,
CN(CC(=O)Nc1ccc2c(c1)OCCO2)S(=O)(=O)c1cccc2cccnc12,-114.9,-,-,
CC(C)Oc1ccc(C2NC(=O)c3ccccc3O2)cc1 (stereo unspecified),-98,-,-,
CCOc1ccc2nc3cc(NCc4ccc(OC)cc4)ccc3c(N)c2c1,-,.,.,
SMILES,Apaf1 activ,Rh110 act interf,Apaf-1 act conf2,others
CCN(C(=S)NC(=O)c1ccco1)c1cccc2ccccc12,-,.,.,
COc1cc(CCc2ccccc2)c(C(=O)O)c(O)c1C/C=C(/C)CCC=C(C)C,-,.,.,
COc1ccc(CN(C)C(=O)c2ccc(OCC(=O)Nc3cccc(C(F)(F)F)c3)c(OC)c2)c(OC)c1,-,.,.,
COc1ccc(N2C(=O)[C@@H]3[C@H](C2=O)[C@H]2c4ccccc4C=CN2[C@@H]3C(=O)Nc2ccccc2)cc1,-,.,.,
N#Cc1c(N(CCO)CCO)nc(N)c2c(N)nc3c(c12)CC(=O)N3CC1CCCO1 (stereo unspecified),-,.,.,
CC1OC(Nc2cccc3ccccc23)C(O)C(O)C1O (stereo unspecified),-,.,.,
Fc1ccc(N2CCN(c3nc(CN4CCOCC4)nc4scc(-c5ccccc5)c34)CC2)cc1,-,.,.,
O=C(NC1CC2CCCC(C1)N2S(=O)(=O)c1ccccc1)c1ccco1 (stereo unspecified),-,.,.,
COc1ccc(/C=N/Nc2cc(C)nc3ccc(OC)cc23)c(OC)c1,-,.,.,
Oc1ccc(Cl)cc1CNc1cccc2cccnc12,-,.,.,
O=C1CN(C(=O)c2cnccn2)c2ccccc2N1,-47,-,-,
O=C1/C(=C/Nc2ccc3c(c2)OCO3)CCc2ccccc21,-,.,.,
CC(=O)N(C1=C(N)C(=O)c2ccccc2C1=O)c1ccccc1,-,.,.,
CSc1ccc(CCNC(=O)c2cc(-c3ccccc3)c(N3CCOCC3)s2)cc1,-370,-,-,
Cn1c(=O)c2c(-c3ccc(C(C)(C)C)cc3)n(N3CCOCC3)cc2n(C)c1=O,-60.2,-,-,
O=C(c1ccc2nc(-c3ccco3)c(-c3ccco3)nc2c1)N1CCN(c2ccccc2)CC1,-,.,.,
CC1=C(C#N)C(=O)N(C2CCS(=O)(=O)C2)C(=O)/C1=C\c1ccco1 (stereo unspecified),-,.,.,
CCN1CCN(Cc2ccc(NC(=O)c3ccc(C)c(NC(=O)c4csc(-c5ccncc5)n4)c3)cc2C(F)(F)F)CC1,-,.,.,
COc1ccc(OCC(=O)N/N=C(\C)c2cccs2)cc1,-81,-,-,
COc1cccc(NC(=S)Nc2cccc3ccccc23)c1,-,.,.,
C/C(=C\C(=S)Nc1ccccc1)Nc1ccc2ccccc2c1,-,.,.,
COc1ccc(S(=O)(=O)N2CCCCCC2)cc1C(=O)NCCc1ccccc1,-,.,.,
OCc1cn(-c2ccc(Cl)cc2)nn1,-56.5,-,-,
CN1CCN(S(=O)(=O)c2cccc(C(=O)Nc3cc(C(F)(F)F)ccc3N3CCCCC3)c2)CC1,-,.,.,
Cc1ccn2c(NC3CCCCC3)c(-c3cccc(SC4CCCCC4)c3)nc2c1,-,.,.,
O=C1C(=O)N(c2nccs2)C(c2ccccc2F)/C1=C(\O)c1ccc2c(c1)OCCO2 (stereo unspecified),-40.1,-,-,
Cc1ccc(/C=C2\SC(=S)N(CCC(=O)NNC(=O)c3ccc(O)cc3)C2=O)cc1,-63,-,-,
O=C1Nc2ccccc2N(O)N1c1cc(-c2cccc(Cl)c2)no1,-88,-,-,
OCc1cc(C(O)CNCCCCCCOCCCCc2ccccc2)ccc1O (stereo unspecified),-,.,.,
